Source: ChEMBL document CHEMBL1142704, “Design and biological evaluation of linear and cyclic phosphopeptide ligands of the N-terminal SH2 domain of protein tyrosine phosphatase SHP-1” (J Med Chem, 2005)
*1 amine or outer side, *2 acyl side, *3 side chain or, on linkers, in order; H or OH if unused. Where a SMILES comes first, the peptide text is derived from it. Bridges are numbered along the chain shown (N, C = ends). [ ]: non-standard residue; d: D form. X1 = O=C(CC[C@H](N[*:1])C(=O)[*:2])CN[*:3]; X4 = O=C([C@@H](N[*:1])C(O)c1ccccc1)[*:2]; X5 = O=C(CN[*:3])C[C@H](N[*:1])C(=O)[*:2]; pY = N[C@@H](Cc1ccc(OP(=O)(O)O)cc1)C(=O)O; hPhe = N[C@@H](CCc1ccccc1)C(=O)O; Tic = O=C(O)[C@@H]1Cc2ccccc2CN1; Nle = CCCC[C@H](N)C(=O)O; CO = O=C([*:1])[*:2]

How the values were obtained:
[1] = molecular target: T1, Tyrosine-protein phosphatase non-receptor type 6 (Homo sapiens, UniProt P29350); assay: Concentration required to stimulate SHP-1 enzymatic activity by 50%; not active
Outline: (§1)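 SHP-1 activity on p-nitrophenyl phosphate (10 mM) in 50 mM Hepes pH 7.4, 50 mM NaCl, 1 mM EDTA, 1 mM TCEP with 0-500 µM peptide. Enzyme (0.5 µg) added last, 30 min at room temperature, stopped with 1 M NaOH, A405 read. Activity relative to no-peptide enzyme. Duplicates, mean of three independent experiments. Not active: maximal activity ≤0.4 relative to Ros pY2267.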

[2] = molecular target: T1, Tyrosine-protein phosphatase non-receptor type 6; assay: Dissociation constant for the interaction with the GST-N-SH2 domain of SHP-1; nb is no binding
Outline: (§2)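 SPR at room temperature in 10 mM Hepes pH 7.4, 150 mM NaCl, 3.4 mM EDTA, 0.005% Tween20. Biotinylated peptides captured on the chip to 20-40 RU. FPLC-purified GST-SHP-1 N-SH2 was injected 5 min at 30 µL/min, then dissociation was followed. Blank flow cell subtracted. Equilibrium RU vs domain concentration was fit to a one-site hyperbola for Kd.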

[3] = molecular target: T1, Tyrosine-protein phosphatase non-receptor type 6; assay: Concentration required to stimulate SHP-1 enzymatic activity by 50%; outline: as §1
[4] = molecular target: T1, Tyrosine-protein phosphatase non-receptor type 6; assay: Dissociation constant for the interaction with the GST-N-SH2 domain of SHP-1; outline: as §2

T1 sequence (P29350 whole entry): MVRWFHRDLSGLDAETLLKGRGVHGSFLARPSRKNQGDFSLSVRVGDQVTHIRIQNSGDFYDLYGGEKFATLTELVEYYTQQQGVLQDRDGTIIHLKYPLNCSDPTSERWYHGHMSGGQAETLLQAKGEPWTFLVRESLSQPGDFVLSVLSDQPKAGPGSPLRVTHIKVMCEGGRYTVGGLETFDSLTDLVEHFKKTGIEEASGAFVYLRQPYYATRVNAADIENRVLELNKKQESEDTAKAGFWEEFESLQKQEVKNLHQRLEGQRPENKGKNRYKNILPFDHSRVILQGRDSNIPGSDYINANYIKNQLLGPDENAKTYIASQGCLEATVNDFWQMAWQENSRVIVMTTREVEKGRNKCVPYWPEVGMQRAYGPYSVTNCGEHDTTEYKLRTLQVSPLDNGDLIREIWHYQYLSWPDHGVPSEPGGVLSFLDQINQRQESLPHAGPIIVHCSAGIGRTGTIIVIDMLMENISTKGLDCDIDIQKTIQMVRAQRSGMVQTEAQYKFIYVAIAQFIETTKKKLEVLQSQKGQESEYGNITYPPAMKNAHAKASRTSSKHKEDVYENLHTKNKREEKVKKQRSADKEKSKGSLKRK

Row | Structure (SMILES) | EC50 [1] | Kd [2] | EC50 [3] | Kd [4] [nM] | EC50 ([3]; read-out: EC50) [nM]
1 | CSCC[C@@H]1NC(=O)[C@H](Cc2ccc(OP(=O)(O)O)cc2)NC(=O)[C@@H](NC(=O)[C@H](CC(C)C)NC(=O)CNC(=O)[C@@H](N)CCC(=O)O)CCCCNC(=O)CC[C@@H](C(=O)N[C@@H](CC(C)C)C(=O)O)NC1=O (H-EGLK[pY]MEL-OH; lactam 4-7) | Not Active | Not Active |  |  | 
2 | CSCC[C@@H]1NC(=O)[C@H](Cc2ccc(OP(=O)(O)O)cc2)NC(=O)[C@@H](NC(=O)[C@H](CC(C)C)NC(=O)CNC(=O)[C@@H](N)CCC(=O)O)CCCCNC(=O)NCC(=O)CC[C@@H](C(=O)N[C@@H](CC(C)C)C(=O)O)NC1=O (H-EGLK[pY]M[X1]L-OH; linker 4-7 via CO) |  |  | Not Active | 210 | 
3 | CSCC[C@@H]1NC(=O)[C@H](Cc2ccc(OP(=O)(O)O)cc2)NC(=O)[C@@H](NC(=O)[C@H](CC(C)C)NC(=O)CNC(=O)[C@@H](N)CCC(=O)O)CCCCNC(=O)NCC(=O)C[C@@H](C(=O)N[C@@H](CC(C)C)C(=O)O)NC1=O (H-EGLK[pY]M[X5]L-OH; linker 4-7 via CO) | Not Active |  |  | 110 | 
4 | CC(C)C[C@H](NC(=O)[C@@H](NC(=O)[C@H](Cc1ccccc1)NC(=O)[C@H](Cc1ccc(OP(=O)(O)O)cc1)NC(=O)[C@H](CC(N)=O)NC(=O)[C@H](CC(C)C)NC(=O)CNC(=O)[C@@H](N)CCC(=O)O)C(C)C)C(N)=O (H-EGLN[pY]FVL-NH2) |  |  |  | 690 | 70000
5 | CSCC[C@H](NC(=O)[C@H](Cc1ccc(OP(=O)(O)O)cc1)NC(=O)[C@H](CC(N)=O)NC(=O)[C@H](CC(C)C)NC(=O)CNC(=O)[C@@H](N)CCC(=O)O)C(=O)N[C@H](C(=O)N[C@@H](Cc1ccccc1)C(N)=O)C(C)C (H-EGLN[pY]MVF-NH2) |  |  |  | 1000 | 140000
6 | CSCC[C@H](NC(=O)[C@H](Cc1ccc(OP(=O)(O)O)cc1)NC(=O)[C@H](CC(N)=O)NC(=O)[C@H](CC(C)C)NC(=O)CNC(=O)[C@@H](N)CCC(=O)O)C(=O)N[C@H](C(=O)N[C@@H](CC(C)C)C(N)=O)C(C)C (H-EGLN[pY]MVL-NH2) |  |  |  | 1440 | 160000
7 | CSCC[C@H](NC(=O)[C@H](Cc1ccc(OP(=O)(O)O)cc1)NC(=O)[C@H](CC(N)=O)NC(=O)[C@H](CC(C)C)NC(=O)CNC(=O)[C@@H](N)CCC(=O)O)C(=O)N[C@H](C(=O)N[C@H](C(N)=O)C(O)c1ccccc1)C(C)C (stereo partly specified) (H-EGLN[pY]MV[X4]-NH2) |  |  |  | 290 | 85000
8 | CCCC[C@H](NC(=O)[C@H](Cc1ccc(OP(=O)(O)O)cc1)NC(=O)[C@H](CC(N)=O)NC(=O)[C@H](CC(C)C)NC(=O)CNC(=O)[C@@H](N)CCC(=O)O)C(=O)N[C@H](C(=O)N[C@@H](Cc1ccccc1)C(N)=O)C(C)C (H-EGLN[pY][Nle]VF-NH2) |  |  |  | 230 | 60000
9 | CC[C@H](C)[C@H](NC(=O)[C@@H]1Cc2ccccc2CN1C(=O)[C@H](Cc1ccc(OP(=O)(O)O)cc1)NC(=O)[C@H](CC(N)=O)NC(=O)[C@H](CC(C)C)NC(=O)CNC(=O)[C@@H](N)CCC(=O)O)C(=O)N1Cc2ccccc2C[C@H]1C(N)=O (H-EGLN[pY][Tic]I[Tic]-NH2) | Not Active | Not Active |  |  | 
10 | CC(C)C[C@H](NC(=O)[C@@H](NC(=O)[C@@H](NC(=O)[C@H](Cc1ccc(OP(=O)(O)O)cc1)NC(=O)[C@H](CC(N)=O)NC(=O)[C@H](CC(C)C)NC(=O)CNC(=O)[C@@H](N)CCC(=O)O)C(O)c1ccccc1)C(C)C)C(N)=O (stereo partly specified) (H-EGLN[pY][X4]VL-NH2) |  |  |  | 1080 | 220000
11 | CC(C)C[C@H](NC(=O)[C@@H](NC(=O)[C@H](CCc1ccccc1)NC(=O)[C@H](Cc1ccc(OP(=O)(O)O)cc1)NC(=O)[C@H](CC(N)=O)NC(=O)[C@H](CC(C)C)NC(=O)CNC(=O)[C@@H](N)CCC(=O)O)C(C)C)C(N)=O (H-EGLN[pY][hPhe]VL-NH2) |  |  |  | 900 | 140000
12 | CC(C)C[C@H](NC(=O)[C@@H](NC(=O)[C@@H](NC(=O)[C@H](Cc1ccc(OP(=O)(O)O)cc1)NC(=O)[C@H](CC(N)=O)NC(=O)[C@H](CC(C)C)NC(=O)CNC(=O)[C@@H](N)CCC(=O)O)C(C)c1ccccc1)C(C)C)C(N)=O (stereo in doubt; 5a) |  |  |  | 240 | 50000
13 | CC(C)C[C@H](NC(=O)[C@@H](NC(=O)[C@@H](NC(=O)[C@H](Cc1ccc(OP(=O)(O)O)cc1)NC(=O)[C@H](CC(N)=O)NC(=O)[C@H](CC(C)C)NC(=O)CNC(=O)[C@@H](N)CCC(=O)O)C(C)c1ccccc1)C(C)C)C(N)=O (stereo in doubt; 5b) |  |  |  | 160 | 220000
